Drawing on ChEMBL document CHEMBL3739379, “Anti-Candida activity and cytotoxicity of a large library of new N-substituted-1,3-thiazolidin-4-one derivatives” (Eur J Med Chem, 2016), this text covers MIC for 6 molecules.

Type in all cases: functional
One test concerns Nakaseomyces glabratus. The experiment in a line: Antifungal activity against Candida glabrata clinical isolate after 24 hrs by sabouraud dextrose broth based microdilution method. Summed up:
(§1)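 Clinical isolates identified by conventional methods and subcultured for purity. Broth microdilution per NCCLS in Sabouraud dextrose broth; compounds dissolved in DMSO and serially diluted; inoculum 10^3/mL. Controls: fungi without compound, medium only. Incubated 24 h at 37 °C. MIC is the lowest concentration with complete growth inhibition by unaided eye. Values are geometric means over isolates per species.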

For a further test, the system named is Pichia kudriavzevii. The experiment in a line: Antifungal activity against Candida krusei clinical isolate after 24 hrs by sabouraud dextrose broth based microdilution method. Summed up: as §1
A general note: Dilution methods test growth across graded concentrations, often in twofold steps.

A further test has as its system Proteus mirabilis. Nature of the test: Antibacterial activity against Proteus mirabilis after 18 to 22 hrs by broth microdilution method. In short, it runs like this: (§2)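 Broth microdilution per NCCLS in Mueller-Hinton II broth; isolates subcultured for purity. Compounds dissolved in DMSO, serial dilutions 256 to 0.5 µg/mL; inoculum 10^5/mL. Controls: organism without compound, medium only. Incubation 18 to 22 h at 35 °C. MIC is the lowest concentration giving complete growth inhibition, read by unaided eye.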

Another test deals with Enterococcus faecalis. Nature of the test: Antibacterial activity against […] faecalis after 18 to 22 hrs by broth microdilution method. In short, it runs like this: as §2
A further test relates to Klebsiella oxytoca. The experiment in a line: Antibacterial activity against Klebsiella oxytoca after 18 to 22 hrs by broth microdilution method. Summed up:
as §2

A further test deals with Staphylococcus warneri. The experiment in a line: Antibacterial activity against Staphylococcus warneri after 18 to 22 hrs by broth microdilution method. In short, it runs like this: as §2
The next test deals with Enterobacter sp. The experiment in a line: Antibacterial activity against Enterobacter sp. after 18 to 22 hrs by broth microdilution method. In short, it runs like this:
as §2

The next test concerns Candida tropicalis. Nature of the test: Antifungal activity against Candida tropicalis clinical isolate after 24 hrs by sabouraud dextrose broth based microdilution method. Summed up: as §1
In the next test the test system is Candida albicans. Nature of the test: Antifungal activity against Candida albicans clinical isolate after 24 hrs by sabouraud dextrose broth based microdilution method. Summed up:
as §1

In the next test the test system is Candida parapsilosis. The experiment in a line: Antifungal activity against Candida parapsilosis clinical isolate after 24 hrs by sabouraud dextrose broth based microdilution method. The settings on record: Lodderomyces parapsilosis. Summed up:
as §1

A further test relates to Escherichia coli. Nature of the test: Antibacterial activity against Escherichia coli at after 18 to 22 hrs by broth microdilution method. Summed up:
as §2

The next test deals with [Candida] sake. The experiment in a line: Antifungal activity against Candida sake clinical isolate after 24 hrs by sabouraud dextrose broth based microdilution method. The settings on record: Fermentozyma sake. In short, it runs like this:
as §1

Another test deals with Staphylococcus aureus. Nature of the test: Antibacterial activity against Staphylococcus aureus after 18 to 22 hrs by broth microdilution method. Summed up:
as §2

In test [1] the test system is Staphylococcus haemolyticus. Nature of the test: Antibacterial activity against Staphylococcus haemolyticus after 18 to 22 hrs by broth microdilution method. In short, it runs like this:
as §2

Converted amounts (≈) assume the structure as drawn.

Consider `O=C1CS/C(=N\N=C2CCCCCC2)N1Cc1cccc2ccccc12`, for which the minimum inhibitory concentration (MIC) against Nakaseomyces glabratus was 16 mg/L (≈ 43.8 µM); against Pichia kudriavzevii, 4 mg/L (≈ 10.9 µM); in the test with Proteus mirabilis it was above 256 mg/L; with Enterococcus faecalis, above 256 mg/L; in the test on Klebsiella oxytoca, above 256 mg/L; against Staphylococcus warneri it was above 256 mg/L. Further, the minimum inhibitory concentration (MIC) against Enterobacter sp. was above 256 mg/L; with Candida tropicalis it was 8 mg/L (≈ 21.9 µM); in the test with Candida albicans, 8 mg/L (≈ 21.9 µM); with Candida parapsilosis, 4 mg/L (≈ 10.9 µM); against Escherichia coli, above 256 mg/L; in test [Candida] sake, 4 mg/L (≈ 10.9 µM). For the same molecule, the minimal inhibitory concentration (MIC) (against Staphylococcus aureus; in test [1]) was above 256 mg/L in each case.

Take `CCC(CC)=N/N=C1\SCC(=O)N1Cc1ccc([N+](=O)[O-])cc1`: the minimum inhibitory concentration (MIC) was 8 mg/L (≈ 23.9 µM) with Nakaseomyces glabratus; 32 mg/L (≈ 95.7 µM) with Pichia kudriavzevii; above 256 mg/L in the test on Proteus mirabilis; above 256 mg/L in the test with Enterococcus faecalis; above 256 mg/L in the test with Klebsiella oxytoca; above 256 mg/L in the test on Staphylococcus warneri. Moreover, the MIC was above 256 mg/L against Enterobacter sp.; 8 mg/L (≈ 23.9 µM) in the test on Candida tropicalis; 2 mg/L (≈ 5.98 µM) with Candida albicans; 128 mg/L (≈ 383 µM) with Candida parapsilosis; above 256 mg/L against Escherichia coli; 2 mg/L (≈ 5.98 µM) in [Candida] sake. In addition, the minimum inhibitory concentration (MIC) (against Staphylococcus aureus; in [1]) was above 256 mg/L in each case.

For the molecule `CC1CCC(=N/N=C2\SCC(=O)N2Cc2cccc3ccccc23)CC1` (centres undefined), the MIC in the test on Nakaseomyces glabratus was 16 mg/L (≈ 43.8 µM); with Pichia kudriavzevii it was 8 mg/L (≈ 21.9 µM); against Proteus mirabilis it was above 256 mg/L; in the test on Enterococcus faecalis, above 256 mg/L; with Klebsiella oxytoca, above 256 mg/L; in the test on Staphylococcus warneri, above 256 mg/L. Also, the minimum inhibitory concentration (MIC) with Enterobacter sp. was above 256 mg/L; with Candida tropicalis it was 128 mg/L (≈ 350 µM); against Candida albicans it was 2 mg/L (≈ 5.47 µM); in the test on Candida parapsilosis it was 8 mg/L (≈ 21.9 µM); in the test on Escherichia coli it was above 256 mg/L; in test [Candida] sake it was 4 mg/L (≈ 10.9 µM). Further, the minimum inhibitory concentration (MIC) (with Staphylococcus aureus; in test [1]) was above 256 mg/L throughout.

As to `CCC/C(C)=N/N=C1\SCC(=O)N1Cc1ccc([N+](=O)[O-])cc1`, the MIC is 2 mg/L (≈ 5.98 µM) in the test with Nakaseomyces glabratus; 16 mg/L (≈ 47.8 µM) in the test with Pichia kudriavzevii; above 256 mg/L with Proteus mirabilis; above 256 mg/L in the test with Enterococcus faecalis; above 256 mg/L against Klebsiella oxytoca; above 256 mg/L against Staphylococcus warneri. For the same molecule, the MIC in the test on Enterobacter sp. was above 256 mg/L; against Candida tropicalis, 64 mg/L (≈ 191 µM); against Candida albicans, 2 mg/L (≈ 5.98 µM); against Candida parapsilosis it was 16 mg/L (≈ 47.8 µM); against Escherichia coli it was above 256 mg/L; in test [Candida] sake, 8 mg/L (≈ 23.9 µM). Further, the MIC (with Staphylococcus aureus; in [1]) was above 256 mg/L in each case.

In the case of `CC(C)=N/N=C1\SCC(=O)N1Cc1ccc([N+](=O)[O-])cc1`, the minimum inhibitory concentration (MIC) in the test with Nakaseomyces glabratus is 4 mg/L (≈ 13.1 µM); against Pichia kudriavzevii, 2 mg/L (≈ 6.53 µM); against Proteus mirabilis it was above 256 mg/L; in the test on Enterococcus faecalis it was above 256 mg/L; with Klebsiella oxytoca it was above 256 mg/L; with Staphylococcus warneri, above 256 mg/L. Moreover, the minimum inhibitory concentration (MIC) with Enterobacter sp. is above 256 mg/L; against Candida tropicalis, 2 mg/L (≈ 6.53 µM); in the test on Candida albicans, 4 mg/L (≈ 13.1 µM); against Candida parapsilosis it was 2 mg/L (≈ 6.53 µM); in the test with Escherichia coli, above 256 mg/L; in test [Candida] sake, 2 mg/L (≈ 6.53 µM). Also, the MIC (with Staphylococcus aureus; in test [1]) was above 256 mg/L in each case.

Take `CC/C(C)=N/N=C1\SCC(=O)N1Cc1ccc([N+](=O)[O-])cc1`: the MIC against Nakaseomyces glabratus is 2 mg/L (≈ 6.24 µM); in the test on Pichia kudriavzevii, 2 mg/L (≈ 6.24 µM); in the test on Proteus mirabilis, above 256 mg/L; in the test with Enterococcus faecalis, above 256 mg/L; against Klebsiella oxytoca it was above 256 mg/L; against Staphylococcus warneri, above 256 mg/L. In addition, the minimum inhibitory concentration (MIC) in the test on Enterobacter sp. was above 256 mg/L; in the test on Candida tropicalis it was 128 mg/L (≈ 400 µM); with Candida albicans it was 2 mg/L (≈ 6.24 µM); against Candida parapsilosis it was 2 mg/L (≈ 6.24 µM); in the test with Escherichia coli it was above 256 mg/L; in test [Candida] sake, 8 mg/L (≈ 25 µM). Further, the MIC (with Staphylococcus aureus; in test [1]) was above 256 mg/L each time.

One may read the MIC as the smallest concentration in the dilution series that meets the test's criterion for growth inhibition. A higher MIC goes with a less susceptible organism.
